Measurements taken from PMC11564564 (Scientific Reports, 2024).
≈ marks a conversion by molar mass, not a printed value.

Legend:
ESBL-producing E. coli = experiment: MIC by serial dilution, ESBL E. coli; type: cell-based; details: Escherichia coli, read-out: Minimum inhibitory concentration (MIC), E. coli
Outline: (§1)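 MIC was set by serial dilution of test compound, with three replicates per concentration. Strains were clinical E. coli, K. pneumoniae and P. aeruginosa isolates, identified biochemically and confirmed as ESBL producers by double disc synergy test (ceftazidime and cefotaxime discs 20 mm from amoxicillin/clavulanate on Mueller Hinton agar, 37 °C, 18–20 h).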

[1] = system: ESBL-producing K. pneumoniae; experiment: MIC by serial dilution, ESBL K. pneumoniae; type: cell-based; details: Klebsiella pneumoniae, read-out: Minimum inhibitory concentration (MIC), K. pneumoniae
Outline: (§2)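 Bacterial isolates were confirmed ESBL-positive by double disc synergy test. For that test, a 0.5 McFarland suspension was swabbed onto Mueller Hinton agar, and ceftazidime and cefotaxime (30 μg) discs were placed 20 mm from an amoxicillin/clavulanate (30 μg) disc. Plates were incubated at 37 °C for 18-20 h, and an enhanced zone indicated ESBL. Test compounds were dissolved in appropriate solvents, and MIC was determined by serial dilution, three replicates per concentration.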

Solubility in DMSO = type: physicochemical
[2] = system: ESBL-producing strains (E. coli, K. pneumoniae, and P. aeruginosa); experiment: MIC, summary across ESBL-producing strains; type: cell-based
Outline: as §1

[3] = system: ESBL-producing P. aeruginosa; experiment: MIC by serial dilution, ESBL P. aeruginosa; type: cell-based; details: Pseudomonas aeruginosa, read-out: Minimum inhibitory concentration (MIC), P. aeruginosa
Outline: as §2

human red blood cells = experiment: Hemolytic; type: cell-based; details: Erythrocyte, 1 h, read-out: IC50, Human RBC's
Outline: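 Blood from a healthy donor was collected in EDTA. RBCs were pelleted at 14,000 rpm for 5 min, and 200 µL of pellet was resuspended in 9.8 mL PBS, pH 7.2. 100 µL suspension plus 100 µL test solution (200–1 µg/mL) were incubated 1 h at 35 °C, then spun at 10,000 rpm for 10 min. Supernatant haemoglobin was read at 540 nm. Triton X-100 and PBS defined 100% and 0% hemolysis.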

Brine shrimp lethality = details: Artemia salina (brine shrimp), in vivo
Outline: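 Artemia salina eggs were hatched for 24 h in aerated, lit salt water (27 g table salt per 3 L). Ten nauplii went into each tube with test compound at 1–200 µg/mL in 300 µL total. After 24 h, survivors were counted under a magnifier and percent mortality calculated. IC50 came from Finney analysis.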

tuberculosis = details: cited from earlier work

Structure (SMILES) | MIC (ESBL-producing E. coli) [µg/mL] | MIC [1] [µg/mL] | Solubility in DMSO (Solubility in DMSO) | MIC [2] [µg/mL] | MIC [3] [µg/mL] | IC50 (human red blood cells) [µg/mL] | IC50 at 24 h (Brine shrimp lethality) [µg/mL] | MIC, antituberculosis activity (tuberculosis) [µM]
COc1cc(C=Nc2ccc([N+](=O)[O-])cc2)ccc1O [SB-1, 2-Methoxy-4-((4-nitrophenylimino)methyl)phenol] | 125 (≈ 459 µM) | 125 (≈ 459 µM) | Soluble in DMSO | 125 (≈ 459 µM) | 125 (≈ 459 µM) | > 200 | 50.5 (≈ 185 µM) | 
COc1cc(C=Nc2ccccc2Br)ccc1O [SB-2, 4-((2-Bromophenylimino)methyl)-2-methoxyphenol] | 250 (≈ 817 µM) | 250 (≈ 817 µM) | Soluble in DMSO | 250 (≈ 817 µM) | 250 (≈ 817 µM) |  |  | 
COc1cc(C=Nc2ccc(C)cc2Cl)ccc1O [SB-3, 4-((2-Chloro-4-methylphenylimino)methyl)-2-methoxyphenol] | 125 (≈ 453 µM) | 125 (≈ 453 µM) | Soluble in DMSO | 125 (≈ 453 µM) | 125 (≈ 453 µM) | > 200 |  | 
COc1cc(C=Nc2cccc(O)c2)ccc1O [SB-4, 4-((3-Hydroxyphenylimino)methyl)-2-methoxyphenol] | 125 (≈ 514 µM) | 125 (≈ 514 µM) | Soluble in DMSO | 125 (≈ 514 µM) | 125 (≈ 514 µM) |  |  | 
COc1cc(C=Nc2ccc(Cl)cc2Cl)ccc1O [SB-5, 4-((2,4-Dichlorophenylimino)methyl)-2-methoxyphenol] | 125 (≈ 422 µM) | 125 (≈ 422 µM) | Soluble in DMSO | 125 (≈ 422 µM) | 125 (≈ 422 µM) | > 200 | 45.7 (≈ 154 µM) | 
[H]/N=C(/N)N[C@H]1[C@H](O)[C@@H](O)[C@H](O[C@@H]2O[C@@H](C)[C@](O)(C=O)[C@H]2O[C@@H]2O[C@@H](CO)[C@H](O)[C@@H](O)[C@@H]2NC)[C@@H](N/C(N)=N\[H])[C@@H]1O [streptomycin] |  |  |  |  |  |  |  | 10.7 (≈ 6.22 µg/mL)
